Measurements of several laboratories.
Protocols differ between the studies behind these lines.
Target: Cytochrome P450 2C9 (CYP2C9, Homo sapiens, UniProt P11712)
Effect on: enzyme activity
Mode: inhibitor

| SMILES | assay | system | conditions | endpoint | value |
| --- | --- | --- | --- | --- | --- |
| CCc1cc(/C(C)=N/OCc2ccc(C3CCCCC3)c(C(F)(F)F)c2)ccc1CN1CC(C(=O)O)C1 |  | human, liver microsomes | 200 µM, 20 min | inhibition | 43.2% |
| CC(=O)N1CCN(c2ccc(OCC3COC(Cn4ccnc4)(c4ccc(Cl)cc4Cl)O3)cc2)CC1 (stereo not shown) |  | human, liver microsomes | 1 µM | inhibition | 24% |
| O=C(N[C@H](Cc1c[nH]c2ccccc12)C(=O)Nc1ccncc1)c1ccc(-c2cc(F)ccc2F)cc1F |  | human, liver microsomes | 1 µM | inhibition | 92% |
| NC(=O)C1CCN(C(=O)Cc2ccc(N(CCCO)Cc3cnc4nc(N)nc(N)c4n3)cc2)CC1 | luciferase |  | 10 µM | inhibition | -7.8% |
| O=C(Nc1c2c(cc3c1CCC3)CCC2)NS(=O)(=O)/C=C/c1nccs1 |  | human, liver microsomes | 2 µM, pH 7.4 | inhibition | 21.4% |
| NC(=O)C1CCCN1C(=O)Cc1ccc(N(CCCO)Cc2cnc3nc(N)nc(N)c3n2)cc1 (stereo not shown) | luciferase |  | 10 µM | inhibition | -3.91% |
| CC1(CO)C(O[C@@H]2O[C@H](C(=O)O)[C@@H](O)[C@H](O)[C@H]2O)CC[C@@]2(C)C1CC[C@]1(C)C2CC=C2[C@H]3CC(C)(C)[C@H](O)[C@@H](O)[C@]3(CO)[C@H](O)C[C@]21C (stereo partly shown) | mass spectrometry | human, liver microsomes |  | IC50 | > 90 µg/mL |
| C=CC(=O)Nc1cc(Nc2nccc(Nc3cc(Cl)c(F)cc3C(C)(C)O)n2)c(OC)cc1N1CC[C@@H](N(C)C)C1 |  | human, liver microsomes | 10 µM | inhibition | < 20% |
| Cc1cccc(F)c1N1CCC(N2Cc3cn(CC(C)(F)F)nc3N(Cc3ccccc3C(F)(F)F)C2=O)CC1 |  | human, liver microsomes |  | IC50 | > 10 µM |
| C=C[C@H]1C[N@@]2CC[C@H]1C[C@@H]2[C@@H](O)c1ccnc2ccc(OC)cc12 |  | human, liver microsomes | 10 µM | inhibition | 15% |
| COC(=O)C1CCN(C(=O)c2cccc(NCc3cnc4nc(N)nc(N)c4n3)c2)CC1 | luciferase |  | 10 µM | inhibition | -4.69% |
| CC(=O)c1cccc(OCc2cc(C(=O)N(C)[C@@H](C)c3ccccn3)no2)c1 |  | human, liver microsomes |  | IC50 | 6.3 µM |
| O=C(NS(=O)(=O)c1ccc(Br)s1)c1ccc(Cl)cc1Cl |  | human, liver microsomes |  | Ki | 100 nM |
